Data from ChEMBL document CHEMBL3232978, “Efficient synthesis of novel glutamate homologues and investigation of their affinity and selectivity profile at ionotropic glutamate receptors” (Bioorg Med Chem Lett, 2014).

Key:
Glutamate NMDA receptor [1] = test: Displacement of [3H]CPP from NMDA receptor in Sprague-Dawley rat brain cortical synaptic membranes after 1 hr by liquid scintillation counting v
[2] = target: Glutamate receptor ionotropic, AMPA (Rattus norvegicus, UniProt P19490+P19491+P19492+P19493); test: Displacement of [3H]AMPA from AMPA receptor in Sprague-Dawley rat brain cortical synaptic membranes after 1 hr by liquid scintillation counting
In short: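 Radioligand displacement in rat cortical membranes: [3H]AMPA labelled AMPA receptors and [3H]KA labelled kainate receptors. Results are reported as IC50 for displacement of the radioligand.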

[3] = test system: kainate receptor (Rattus norvegicus); test: Displacement of [3H]KAIN from kainate receptor in Sprague-Dawley rat brain cortical synaptic membranes at 100 uM after 1 hr by liquid scintillation counting
[4] = target: Glutamate receptor ionotropic, AMPA (Rattus norvegicus) (UniProt P19491+P19492+P19493+P19490); test: Displacement of [3H]AMPA from AMPA receptor in Sprague-Dawley rat brain cortical synaptic membranes at 100 uM after 1 hr by liquid scintillation counting
In short: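 In rat cortical membrane binding, test compounds were applied at a single concentration of 100 µM. Percent displacement of bound [3H]AMPA (AMPA sites) or [3H]KA (kainate sites) was recorded.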

[5] = target: kainate receptor (Rattus norvegicus); test: Displacement of [3H]KAIN from kainate receptor in Sprague-Dawley rat brain cortical synaptic membranes after 1 hr by liquid scintillation counting
Glutamate NMDA receptor [6] = test: Displacement of [3H]CGP39653 from NMDA receptor in Sprague-Dawley rat brain cortical synaptic membranes after 1 hr by liquid scintillation counting v
In short: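 Competition binding on rat cortical membranes, with [3H]CGP39653 labelling NMDA receptor sites. Ki values were derived and expressed as mean pKi ± SEM from three independent experiments. Hill coefficients were also determined.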

SMILES	Ki (Glutamate NMDA receptor [1]) [µM]	IC50 [2] [µM]	inhibition [3] [%]	inhibition [4] [%]	IC50 [5] [µM]	Ki (Glutamate NMDA receptor [6]) [µM]
N[C@H](CCCC(=O)O)C(=O)O	13					
N[C@H](CCCc1cscc1C(=O)O)C(=O)O		> 100	5	5	> 100	14
N[C@H](CCCc1ccccc1C(=O)O)C(=O)O		> 100	5	5	> 100	32
N[C@H](C/C=C/c1cscc1C(=O)O)C(=O)O		> 100	5	5	> 100	52
N[C@H](C/C=C/c1ccccc1C(=O)O)C(=O)O		> 100	5	5	> 100	> 100
